Reference: ChEMBL document CHEMBL3259739, “Synthesis and structure-activity relationship of trisubstituted thiazoles as Cdc7 kinase inhibitors” (Eur J Med Chem, 2014)
pIC50: −log10 of the molar value.

Key:
[1] = molecular target: CDC7/DBF4 (Cell division cycle 7-related protein kinase/Activator of S phase kinase) (Homo sapiens, UniProt O00311); test: Inhibition of Cdc7/Dbf4 (unknown origin)-mediated phosphorylation of MCM2 by protein-A luminescent proximity homogenous assay; type: protein-complex assay
[2] = molecular target: Vascular endothelial growth factor receptor 2 (Homo sapiens) (UniProt P35968); test: Inhibition of VEGFR2 (unknown origin) at 1 uM relative to control; conditions: values are per cent of control
Sequence of Vascular endothelial growth factor receptor 2 (Homo sapiens) (P35968 whole entry): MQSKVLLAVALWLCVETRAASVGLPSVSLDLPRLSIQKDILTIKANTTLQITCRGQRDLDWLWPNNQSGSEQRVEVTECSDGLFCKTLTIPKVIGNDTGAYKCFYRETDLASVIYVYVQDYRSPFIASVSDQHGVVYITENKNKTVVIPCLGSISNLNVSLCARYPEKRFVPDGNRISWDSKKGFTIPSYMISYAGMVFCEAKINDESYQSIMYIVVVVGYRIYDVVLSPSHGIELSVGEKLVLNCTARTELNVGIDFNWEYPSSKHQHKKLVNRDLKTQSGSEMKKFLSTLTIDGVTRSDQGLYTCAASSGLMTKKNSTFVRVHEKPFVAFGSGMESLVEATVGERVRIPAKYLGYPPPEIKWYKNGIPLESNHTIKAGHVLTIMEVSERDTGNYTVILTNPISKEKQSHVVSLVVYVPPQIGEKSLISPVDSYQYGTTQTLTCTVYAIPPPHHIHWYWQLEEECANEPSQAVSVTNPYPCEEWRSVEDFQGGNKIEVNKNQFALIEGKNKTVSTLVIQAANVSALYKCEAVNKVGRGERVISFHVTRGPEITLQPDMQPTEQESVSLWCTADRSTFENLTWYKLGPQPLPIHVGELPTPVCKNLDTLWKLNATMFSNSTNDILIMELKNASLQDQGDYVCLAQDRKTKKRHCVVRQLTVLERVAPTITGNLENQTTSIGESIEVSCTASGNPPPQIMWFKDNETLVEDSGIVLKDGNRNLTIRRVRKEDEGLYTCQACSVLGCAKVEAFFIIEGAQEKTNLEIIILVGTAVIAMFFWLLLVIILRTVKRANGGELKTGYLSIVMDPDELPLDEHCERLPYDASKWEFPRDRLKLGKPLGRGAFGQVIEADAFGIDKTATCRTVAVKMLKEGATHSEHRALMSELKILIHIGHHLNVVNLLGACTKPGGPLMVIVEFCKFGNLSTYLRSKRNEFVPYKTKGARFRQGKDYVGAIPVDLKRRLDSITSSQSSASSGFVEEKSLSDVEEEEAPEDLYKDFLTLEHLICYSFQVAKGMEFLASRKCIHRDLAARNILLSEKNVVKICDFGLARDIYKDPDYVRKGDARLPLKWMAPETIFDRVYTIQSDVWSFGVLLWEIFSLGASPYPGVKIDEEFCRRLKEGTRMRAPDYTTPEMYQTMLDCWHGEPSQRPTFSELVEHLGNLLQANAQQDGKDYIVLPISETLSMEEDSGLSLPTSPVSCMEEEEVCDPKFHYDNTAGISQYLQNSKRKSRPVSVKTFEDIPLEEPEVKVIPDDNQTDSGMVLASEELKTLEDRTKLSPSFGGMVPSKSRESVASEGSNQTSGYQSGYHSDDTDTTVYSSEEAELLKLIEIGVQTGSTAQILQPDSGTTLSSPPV

[3] = molecular target: cAMP-dependent protein kinase catalytic subunit alpha (Homo sapiens) (UniProt P17612); test: Inhibition of PKACalpha (unknown origin) at 1 uM relative to control; conditions: values are per cent of control
Procedure, shortened: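 KinomeSCAN competitive binding panel of 100 kinases; compounds tested at 1 µM in duplicate; read-out is percent […] control.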

[4] = molecular target: ALK tyrosine kinase receptor (Homo sapiens) (UniProt Q9UM73); test: Inhibition of ALK (unknown origin) at 1 uM relative to control; values are per cent of control
[5] = molecular target: RAC-alpha serine/threonine-protein kinase (Homo sapiens) (UniProt P31749); test: Inhibition of AKT1 (unknown origin) at 1 uM relative to control; values are per cent of control
[6] = molecular target: RAC-beta serine/threonine-protein kinase (Homo sapiens) (UniProt P31751); test: Inhibition of AKT2 (unknown origin) at 1 uM relative to control; values are per cent of control
[7] = molecular target: Serine/threonine-protein kinase B-raf (Homo sapiens) (UniProt P15056); test: Inhibition of BRAF (unknown origin) at 1 uM relative to control; values are per cent of control
Sequence of Serine/threonine-protein kinase B-raf (Homo sapiens) (P15056 whole entry): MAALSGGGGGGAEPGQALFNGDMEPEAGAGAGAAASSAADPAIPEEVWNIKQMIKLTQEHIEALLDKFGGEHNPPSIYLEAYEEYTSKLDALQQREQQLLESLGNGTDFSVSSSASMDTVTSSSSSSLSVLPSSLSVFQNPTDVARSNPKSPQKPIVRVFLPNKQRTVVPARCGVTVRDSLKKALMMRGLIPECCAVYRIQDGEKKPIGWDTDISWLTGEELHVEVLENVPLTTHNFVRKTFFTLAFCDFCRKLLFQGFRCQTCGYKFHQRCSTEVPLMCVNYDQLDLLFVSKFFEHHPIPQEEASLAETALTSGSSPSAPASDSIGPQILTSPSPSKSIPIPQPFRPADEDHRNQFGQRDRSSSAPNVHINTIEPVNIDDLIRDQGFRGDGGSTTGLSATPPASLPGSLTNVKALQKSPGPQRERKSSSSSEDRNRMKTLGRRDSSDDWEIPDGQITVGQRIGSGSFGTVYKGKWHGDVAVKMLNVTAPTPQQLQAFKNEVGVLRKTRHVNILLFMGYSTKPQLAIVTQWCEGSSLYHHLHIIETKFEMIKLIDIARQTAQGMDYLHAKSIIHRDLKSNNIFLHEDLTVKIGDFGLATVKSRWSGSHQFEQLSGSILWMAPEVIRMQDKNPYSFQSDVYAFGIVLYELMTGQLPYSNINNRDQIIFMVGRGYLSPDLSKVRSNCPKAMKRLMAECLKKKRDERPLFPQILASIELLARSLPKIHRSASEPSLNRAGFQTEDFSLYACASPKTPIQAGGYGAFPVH

[8] = molecular target: Cyclin-dependent kinase 8 (Homo sapiens) (UniProt P49336); test: Inhibition of CDK8 (unknown origin) at 1 uM relative to control; values are per cent of control
Sequence of Cyclin-dependent kinase 8 (Homo sapiens) (P49336 whole entry): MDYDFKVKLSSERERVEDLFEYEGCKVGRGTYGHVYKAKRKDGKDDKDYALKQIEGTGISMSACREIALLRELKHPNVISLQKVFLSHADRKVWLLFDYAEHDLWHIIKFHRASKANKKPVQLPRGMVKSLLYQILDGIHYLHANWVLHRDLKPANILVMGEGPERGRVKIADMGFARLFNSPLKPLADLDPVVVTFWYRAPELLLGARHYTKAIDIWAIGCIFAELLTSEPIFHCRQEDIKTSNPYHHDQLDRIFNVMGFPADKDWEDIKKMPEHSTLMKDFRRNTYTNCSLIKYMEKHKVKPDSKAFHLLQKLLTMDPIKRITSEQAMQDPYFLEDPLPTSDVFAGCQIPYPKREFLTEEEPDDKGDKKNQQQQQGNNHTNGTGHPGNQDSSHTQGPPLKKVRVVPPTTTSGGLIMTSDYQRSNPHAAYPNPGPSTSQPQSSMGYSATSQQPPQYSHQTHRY

[9] = molecular target: Serine/threonine-protein kinase Nek4 (Homo sapiens) (UniProt P51957); test: Inhibition of NEK4 (unknown origin) at 1 uM relative to control; values are per cent of control
Sequence of Serine/threonine-protein kinase Nek4 (Homo sapiens) (P51957 whole entry, looked up): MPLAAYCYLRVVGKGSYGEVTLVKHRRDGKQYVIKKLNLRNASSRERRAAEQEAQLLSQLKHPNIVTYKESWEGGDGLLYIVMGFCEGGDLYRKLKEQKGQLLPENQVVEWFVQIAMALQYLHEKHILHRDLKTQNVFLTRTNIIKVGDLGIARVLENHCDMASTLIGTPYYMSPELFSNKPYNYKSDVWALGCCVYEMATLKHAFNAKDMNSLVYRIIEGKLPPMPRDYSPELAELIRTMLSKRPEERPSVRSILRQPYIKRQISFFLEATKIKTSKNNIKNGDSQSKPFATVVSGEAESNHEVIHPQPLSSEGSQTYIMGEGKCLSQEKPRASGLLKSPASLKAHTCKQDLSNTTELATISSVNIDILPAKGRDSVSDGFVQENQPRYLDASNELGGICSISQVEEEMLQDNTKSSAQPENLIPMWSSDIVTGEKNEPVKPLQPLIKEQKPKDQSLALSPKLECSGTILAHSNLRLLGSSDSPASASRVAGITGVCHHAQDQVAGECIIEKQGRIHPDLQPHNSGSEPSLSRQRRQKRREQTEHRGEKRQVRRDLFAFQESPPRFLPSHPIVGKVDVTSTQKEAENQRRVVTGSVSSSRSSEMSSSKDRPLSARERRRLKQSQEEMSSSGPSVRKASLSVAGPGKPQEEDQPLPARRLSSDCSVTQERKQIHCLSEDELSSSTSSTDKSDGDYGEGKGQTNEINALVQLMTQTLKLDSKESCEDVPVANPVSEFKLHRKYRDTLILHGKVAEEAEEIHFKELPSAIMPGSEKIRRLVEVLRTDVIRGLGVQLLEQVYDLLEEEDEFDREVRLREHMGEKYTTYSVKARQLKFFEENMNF

[10] = molecular target: T1, Calcium/calmodulin-dependent protein kinase type IV (Homo sapiens) (UniProt Q16566); test: Inhibition of CAMK4 (unknown origin) at 1 uM relative to control; values are per cent of control
T1 sequence (whole entry): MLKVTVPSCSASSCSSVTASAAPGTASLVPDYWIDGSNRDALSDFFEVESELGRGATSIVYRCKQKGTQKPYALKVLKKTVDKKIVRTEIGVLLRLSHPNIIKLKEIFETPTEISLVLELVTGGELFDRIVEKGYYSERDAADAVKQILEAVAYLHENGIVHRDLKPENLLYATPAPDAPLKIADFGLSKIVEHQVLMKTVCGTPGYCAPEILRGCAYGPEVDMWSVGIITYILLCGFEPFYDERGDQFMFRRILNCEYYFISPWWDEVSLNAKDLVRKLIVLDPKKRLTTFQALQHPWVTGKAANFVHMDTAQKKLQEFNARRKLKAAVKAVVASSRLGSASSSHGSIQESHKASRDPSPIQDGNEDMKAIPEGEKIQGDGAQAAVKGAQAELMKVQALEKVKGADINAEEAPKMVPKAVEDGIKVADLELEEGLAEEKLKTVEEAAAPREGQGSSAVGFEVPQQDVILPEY

[11] = molecular target: Death-associated protein kinase 1 (Homo sapiens) (UniProt P53355); test: Inhibition of DAPK1 (unknown origin) at 1 uM relative to control; values are per cent of control
[12] = molecular target: Mitogen-activated protein kinase 14 (Homo sapiens) (UniProt Q16539); test: Inhibition of p38-alpha (unknown origin) at 1 uM relative to control; values are per cent of control
Sequence of Mitogen-activated protein kinase 14 (Homo sapiens) (Q16539 whole entry): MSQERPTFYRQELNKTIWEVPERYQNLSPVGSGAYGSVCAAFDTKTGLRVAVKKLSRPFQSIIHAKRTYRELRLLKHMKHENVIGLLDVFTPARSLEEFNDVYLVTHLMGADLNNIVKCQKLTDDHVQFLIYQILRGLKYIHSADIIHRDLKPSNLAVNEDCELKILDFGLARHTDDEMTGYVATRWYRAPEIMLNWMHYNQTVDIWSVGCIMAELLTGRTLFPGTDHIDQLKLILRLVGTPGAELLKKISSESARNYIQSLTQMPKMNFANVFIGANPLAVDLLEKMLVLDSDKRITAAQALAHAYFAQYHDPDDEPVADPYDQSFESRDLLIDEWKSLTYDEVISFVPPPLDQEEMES

[13] = molecular target: T2, Mitogen-activated protein kinase 12 (Homo sapiens) (UniProt P53778); test: Inhibition of p38-gamma (unknown origin) at 1 uM relative to control; values are per cent of control
T2 sequence (whole entry): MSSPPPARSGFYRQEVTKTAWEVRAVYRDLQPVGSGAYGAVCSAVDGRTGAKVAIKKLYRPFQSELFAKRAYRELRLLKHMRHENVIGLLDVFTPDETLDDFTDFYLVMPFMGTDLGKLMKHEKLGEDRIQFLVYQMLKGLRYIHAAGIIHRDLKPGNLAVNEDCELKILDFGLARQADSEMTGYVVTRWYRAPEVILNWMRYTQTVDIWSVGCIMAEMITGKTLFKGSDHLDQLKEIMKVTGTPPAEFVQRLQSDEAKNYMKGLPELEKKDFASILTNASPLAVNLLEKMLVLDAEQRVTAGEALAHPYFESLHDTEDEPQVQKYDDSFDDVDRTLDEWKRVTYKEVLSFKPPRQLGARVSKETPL

[14] = molecular target: Tyrosine-protein kinase ABL1 (Homo sapiens) (UniProt P00519); test: Inhibition of phosphorylated ABL1 (unknown origin) at 1 uM relative to control; values are per cent of control
Sequence of Tyrosine-protein kinase ABL1 (Homo sapiens) (P00519 whole entry): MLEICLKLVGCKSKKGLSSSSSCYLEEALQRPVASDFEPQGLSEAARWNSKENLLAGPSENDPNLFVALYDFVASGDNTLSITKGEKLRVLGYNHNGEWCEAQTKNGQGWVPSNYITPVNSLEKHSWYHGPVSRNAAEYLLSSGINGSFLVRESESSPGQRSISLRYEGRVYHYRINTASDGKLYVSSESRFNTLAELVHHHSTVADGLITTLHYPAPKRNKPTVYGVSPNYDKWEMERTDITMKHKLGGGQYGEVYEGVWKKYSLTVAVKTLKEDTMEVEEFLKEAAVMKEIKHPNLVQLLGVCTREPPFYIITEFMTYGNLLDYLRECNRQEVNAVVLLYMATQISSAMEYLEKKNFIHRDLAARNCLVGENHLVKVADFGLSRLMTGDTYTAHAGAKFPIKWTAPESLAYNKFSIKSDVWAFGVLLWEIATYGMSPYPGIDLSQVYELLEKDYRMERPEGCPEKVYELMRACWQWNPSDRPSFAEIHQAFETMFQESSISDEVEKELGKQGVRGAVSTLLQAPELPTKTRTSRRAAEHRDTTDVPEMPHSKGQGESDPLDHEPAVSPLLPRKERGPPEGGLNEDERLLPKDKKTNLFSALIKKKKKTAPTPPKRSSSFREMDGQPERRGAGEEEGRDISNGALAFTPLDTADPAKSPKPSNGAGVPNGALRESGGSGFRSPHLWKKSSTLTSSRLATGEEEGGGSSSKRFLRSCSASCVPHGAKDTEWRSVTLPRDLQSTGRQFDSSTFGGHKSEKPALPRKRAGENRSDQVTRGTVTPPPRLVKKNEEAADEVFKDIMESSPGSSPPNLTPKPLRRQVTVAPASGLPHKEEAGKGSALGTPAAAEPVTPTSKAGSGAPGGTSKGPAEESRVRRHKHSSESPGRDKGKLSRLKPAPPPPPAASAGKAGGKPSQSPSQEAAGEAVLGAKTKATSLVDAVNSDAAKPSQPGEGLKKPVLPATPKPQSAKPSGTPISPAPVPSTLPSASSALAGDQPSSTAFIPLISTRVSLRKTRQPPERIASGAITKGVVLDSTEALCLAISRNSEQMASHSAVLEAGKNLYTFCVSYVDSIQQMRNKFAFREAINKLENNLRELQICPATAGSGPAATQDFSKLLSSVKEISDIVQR

Row | Compound | pIC50 [1] | residual binding, % of control [2] | residual binding, % of control [3] | residual activity [4] | residual activity [5] | residual activity [6] | residual activity [7] | residual activity [8] | residual activity [9] | residual activity [10] | residual activity [11] | residual activity [12] | residual activity [13] | residual activity [14]
1 | CCOC(=O)c1sc(-c2ccncc2)nc1O | 6.49 | 74% | 100% | 86% | 75% | 96% | 100% | 82% | 100% | 76% | 77% | 76% | 100% | 100%
2 | NC(=O)c1sc(-c2ccnc(N)n2)nc1-c1ccc(Cl)cc1Cl | 8.42 | 56% | 69% | 100% | 80% | 100% | 80% | 97% | 93% | 100% | 100% | 95% | 65% | 100%
3 | COc1ccc(-c2nc(-c3ccnc(N)n3)sc2C(N)=O)c(Cl)c1 | 8.17 | 92% | 70% | 63% | 66% | 100% | 100% | 84% | 76% | 100% | 100% | 100% | 91% | 90%
